Measured values published in ChEMBL document CHEMBL4130635, “2,4-Diaminoquinazolines as Dual Toll-like Receptor (TLR) 7/8 Modulators for the Treatment of Hepatitis B Virus” (J Med Chem, 2018).
Active and inactive are the calls of the source. The rule behind the calls is not given here.

Experiments:
Cynomolgus monkey [1] = experiment: Induction of G-CSF in cynomolgus monkey plasma at 9 mg/kg, po after 24 hrs by Luminex assay (reference value: 85 pg/ml); type: functional, Macaca fascicularis
Method in brief: (§1)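 Healthy cynomolgus monkeys given single oral doses of 1, 3, 9 and 30 mg/kg, with a 2-week wash-out planned between doses. Systemic cytokine levels in plasma were sampled at 0.5, 1, 2, 4, 9 and 24 h postdose.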

[2] = Intrinsic clearance in human liver microsomes assessed per mg protein at 1 uM up to 60 mins; type: ADME, microsome; details: read-out: CLH
Plasma [3] = experiment: Proinflammatory activity in C57BL/6J mouse plasma assessed as TNFalpha levels at 1 mg/kg, po by multiplex assay (reference value: 70 pg/ml); type: functional
Plasma [4] = experiment: Effect on cytokine profile in C57BL/6J mouse plasma assessed as IL-12p70 levels at 0.3 mg/kg, po by multiplex assay (reference value: 560 pg/ml); type: functional
Method in brief: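 Single oral gavage in 20% HP-β-CD to healthy C57BL/6 mice, groups of 15 at 0.3, 1, 3, 10 or 30 mg/kg. Three mice per group sacrificed at 0.5, 1, 2, 4 or 7 h. Plasma and liver cytokines by multiplex, maximum level reported, rounded to nearest multiple of 5.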

Cynomolgus monkey [5] = experiment: Proinflammatory activity in cynomolgus monkey plasma assessed as IL-8 levels at 30 mg/kg, po after 24 hrs by Luminex assay (reference value: 430 pg/ml); type: functional, Macaca fascicularis
[6] = Solubility of the compound in FaSSIF; type: physicochemical
Cynomolgus monkey [7] = experiment: Toxicity in cynomolgus monkey assessed as induction of clinical pathology changes up to 30 mg/kg, po; type: organism-based, Macaca fascicularis; details: in vivo
Cynomolgus monkey [8] = experiment: Induction of ISG response in cynomolgus monkey plasma assessed as upregulation of Mx1 mRNA expression at 1 mg/kg, po after 24 hrs by Fluidigm RT-qPCR analysis (reference value: 1); type: functional, Macaca fascicularis
Method in brief: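 Cynomolgus monkeys, single oral doses of 1, 3, 9 and 30 mg/kg with a planned 2-week wash-out between doses. Systemic ISG (ISG15, Mx1, OAS1) mRNA was measured by Fluidigm RT-qPCR at 1, 2, 4, 8 and 24 h postdose.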

Cynomolgus monkey [9] = experiment: Effect on cytokine profile in cynomolgus monkey plasma assessed as IL-12P70 levels at 3 mg/kg, po after 24 hrs by Luminex assay (reference value: 2.17 pg/ml); type: functional, organism-based; details: Macaca fascicularis; method in brief: as §1
Cynomolgus monkey [10] = experiment: Toxicity in cynomolgus monkey assessed as clinical observation changes up to 30 mg/kg, po; type: organism-based, Macaca fascicularis; details: in vivo
Cynomolgus monkey [11] = experiment: Proinflammatory activity in cynomolgus monkey plasma assessed as IL-6 levels at 3 mg/kg, po after 24 hrs by Luminex assay (reference value: 80 pg/ml); type: functional, Macaca fascicularis
[12] = molecular target: Alpha-1A adrenergic receptor; experiment: Inhibition of alpha-1A adrenergic receptor (unknown origin)
Cynomolgus monkey [13] = experiment: Proinflammatory activity in cynomolgus monkey plasma assessed as IL-8 levels at 3 mg/kg, po after 24 hrs by Luminex assay (reference value: 430 pg/ml); type: functional, Macaca fascicularis
Cynomolgus monkey [14] = experiment: Effect on cytokine profile in cynomolgus monkey plasma assessed as IL-15 levels at 1 mg/kg, po after 24 hrs by Luminex assay (reference value: 20 pg/ml); type: functional, Macaca fascicularis; method in brief: as §1
[15] = Cmax in cynomolgus monkey plasma at 1 mg/kg, po by LC-MS analysis; type: ADME, organism-based, Macaca fascicularis; set-up: dose 1 mg/kg, route oral
Method in brief: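 Healthy cynomolgus monkeys received oral doses of 1, 3, 9 and 30 mg/kg, with a 2-week wash-out between doses. Systemic compound concentrations by LC−MS at 0.25, 0.5, 1, 2, 4, 8 and 24 h postdose.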

Cynomolgus monkey [16] = experiment: Plasma concentration in cynomolgus monkey at 30 mg/kg, po by LC-MS analysis; type: ADME, organism-based, Macaca fascicularis; details: in vivo
Cynomolgus monkey [17] = experiment: Induction of IFNalpha levels in cynomolgus monkey plasma at 1 mg/kg, po after 24 hrs by ELISA; type: functional, Macaca fascicularis; method in brief: as §1
Liver [18] = experiment: Induction of IFNalpha levels in C57BL/6J mouse liver at 1 mg/kg, po by ELISA (reference value: 30 pg/g); type: functional
[19] = Cmax in C57BL/6J mouse plasma at 10 mg/kg, po by LC-MS analysis; type: ADME, organism-based; set-up: dose 10 mg/kg, route oral
Method in brief: (§2)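 Healthy C57BL/6 mice, groups of 15, given a single oral dose (0.3, 1, 3, 10 or 30 mg/kg) in 20% HP-β-CD. Blood drawn at 0.5 h. Three mice per group sacrificed at 0.5, 1, 2, 4 or 7 h, and compound in plasma and liver measured by LC−MS. Values rounded to whole numbers.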

[20] = molecular target: T1, TLR7 and TLR8 (Homo sapiens) (UniProt Q9NYK1+Q9NR97); experiment: Agonist activity at TLR7/8 in human PBMCs co-cultured with primary human hepatocytes infected with HBV genotype C for 12 days assessed as increase in VEGF levels up to 5 uM measured after 42 days
Liver [21] = experiment: Upregulation of IP-10 mRNA expression levels in C57BL/6J mouse liver at 0.3 mg/kg, po by RT-qPCR analysis (reference value: 1); type: functional
[22] = tested on: Toll-like receptor 7/8 (Homo sapiens); experiment: Agonist activity at TLR7/8 in human PBMCs assessed as decrease in HBeAg levels in human hepatocytes infected with HBV genotype C for 12 days followed by exposure to conditioned supernatant from up to 5 uM compound treated PBMCs measured after 42 days
[23] = Cmax in C57BL/6J mouse liver at 1 mg/kg, po by LC-MS analysis; type: ADME, organism-based; set-up: dose 1 mg/kg, route oral; method in brief: as §2
Cynomolgus monkey [24] = experiment: Proinflammatory activity in cynomolgus monkey plasma assessed as IL-8 levels at 9 mg/kg, po after 24 hrs by Luminex assay (reference value: 430 pg/ml); type: functional, Macaca fascicularis
[25] = AUC (0 to last) in C57BL/6J mouse liver at 30 mg/kg, po by LC-MS analysis; type: ADME, organism-based; details: in vivo
Method in brief: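 Healthy C57BL/6 mice were dosed once by mouth at 0.3, 1, 3, 10 or 30 mg/kg in 20% HP-β-CD, in groups of 15 per dose. Three mice per group were sacrificed at 0.5, 1, 2, 4 or 7 h, and plasma and liver compound levels were measured by LC–MS. Values were rounded to whole numbers.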

[26] = Plasma concentration in C57BL/6J mouse at 30 mg/kg, po by LC-MS analysis; type: ADME, organism-based; details: in vivo
Cynomolgus monkey [27] = experiment: Induction of IFNalpha levels in cynomolgus monkey plasma at 3 mg/kg, po after 24 hrs by ELISA; type: functional, Macaca fascicularis; method in brief: as §1
[28] = molecular target: T1, TLR7 and TLR8 (Homo sapiens); experiment: Agonist activity at TLR7/8 in human PBMCs co-cultured with primary human hepatocytes infected with HBV genotype C for 12 days assessed as increase in IL-1Ra levels up to 5 uM measured after 42 days
Liver [29] = experiment: Proinflammatory activity in C57BL/6J mouse liver assessed as IL-6 levels at 3 mg/kg, po by multiplex assay (reference value: 10 pg/g); type: functional
Liver [30] = experiment: Proinflammatory activity in C57BL/6J mouse liver assessed as IL-6 levels at 1 mg/kg, po by multiplex assay (reference value: 10 pg/g); type: functional
Cynomolgus monkey [31] = experiment: Plasma concentration in cynomolgus monkey at 3 mg/kg, po by LC-MS analysis; type: ADME, organism-based, Macaca fascicularis; details: in vivo

Structure (SMILES): CCC[C@@H](CCO)Nc1nc(N)nc2c(F)cccc12
- Activity (Cynomolgus monkey [1]): 825 pg/mL
- microsomal CLint at 1 µM [2]: 8 µL/min/mg
- Activity (Plasma [3]): 335 pg/mL
- Activity (Plasma [4]): 470 pg/mL
- Activity (Cynomolgus monkey [5]): 1840 pg/mL
- solubility [6]: > 4000 µg/mL
- Activity (Cynomolgus monkey [7]): Non-Toxic
- fold change (FC) (Cynomolgus monkey [8]): 40
- Activity (Cynomolgus monkey [9]): Below limit of detection
- Activity (Cynomolgus monkey [10]): Non-Toxic
- Activity (Cynomolgus monkey [11]): 200 pg/mL
- IC50 [12]: > 10 µM
- Activity (Cynomolgus monkey [13]): 1505 pg/mL
- Activity (Cynomolgus monkey [14]): 20 pg/mL
- Cmax [15]: 38 ng/mL
- Cp (Cynomolgus monkey [16]): 160 ng/mL
- Activity (Cynomolgus monkey [17]): 3465 pg/mL
- Activity (Liver [18]): 215 pg/g
- Cmax [19]: 148 ng/mL
- Activity [20]: Active
- fold change (FC) (Liver [21]): 35
- Activity [22]: Dose-dependent effect
- Cmax [23]: 188 ng/g
- Activity (Cynomolgus monkey [24]): 1640 pg/mL
- AUClast [25]: 7160 ng·h/g
- Cp [26]: 35.7 ng/mL
- Activity (Cynomolgus monkey [27]): >51200 pg/mL
- Activity [28]: Active
- Activity (Liver [29]): 3225 pg/g
- Activity (Liver [30]): 905 pg/g
- Cp (Cynomolgus monkey [31]): 14 ng/mL
